Data on two compounds can be found in ChEMBL document CHEMBL1122275, “1,3-dipalmitoylglycerol ester of chlorambucil as a lymphotropic, orally administrable antineoplastic agent” (J Med Chem, 1983).

Series [1] relates to Mus musculus. Put plainly: Antitumor activity measured as Body weight change (BWC) between day 1 and 5 at 0.035 […] dose against ip inoculated P388 leukemia in CDF1 mice. It is filed as functional. Summed up: (§1)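 Groups of six male CDF1 mice (18-22 g) were inoculated ip on day 0 with 1×10^6 viable P388 ascites cells from DBA/2 passage, suspended in chilled 0.9% saline. Drugs were suspended in 0.3% hydroxypropylcellulose in saline and given ip daily for 4 days starting at 24 h. Survival was followed to day 40. T/C = treated/control MST ×100, with 24 controls. BWC = mean weight change from day 1 to day 5.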

The test system of series [2] is Mus musculus. Put plainly: Antitumor activity measured as Body weight change (BWC) between day 1 and 5 at 0.035 […] dose against sc inoculated P388 leukemia in CDF1 mice. Type of series: functional. Put shortly:
(§2)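 Male CDF1 mice (18-22 g; 6 per dose, 24 controls) received 10^6 viable P388 cells sc on day 0. Drugs in 0.3% hydroxypropylcellulose/saline were given ip or orally, daily for 4 days from 24 h and again on day 10. Survival was followed to day 40. T/C = MST ratio ×100. BWC covers day 1 to day 5. Toxicity was judged by NCI norms.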

Series [3] has as its system Mus musculus. Put plainly: Antitumor activity measured as Body weight change (BWC) between day 1 and 5 at 0.052 […] dose against ip inoculated P388 leukemia in CDF1 mice. Type of series: functional. Put shortly:
as §1

In series [4] the test system is Mus musculus. Put plainly: Antitumor activity measured as Body weight change (BWC) between day 1 and 5 at 0.052 […] dose against sc inoculated P388 leukemia in CDF1 mice. It is filed as functional. Summed up: as §2
Series [5] concerns Mus musculus. Put plainly: Antitumor activity measured as Body weight change (BWC) between day 1 and 5 at 0.069 […] dose against ip inoculated P388 leukemia in CDF1 mice. It is filed as functional. Summed up:
as §1

Series [6] concerns Mus musculus. The series is described as follows: Antitumor activity measured as Body weight change (BWC) between day 1 and 5 at 0.069 […] dose against sc inoculated P388 leukemia in CDF1 mice. It is filed as functional. Put shortly: as §2
The subject of series [7] is Mus musculus. The series is described as follows: Antitumor activity measured as Body weight change (BWC) between day 1 and 5 at 0.11 […] dose against po inoculated P388 leukemia in CDF1 mice. It is filed as functional. Summed up:
as §2

The test system of series [8] is Mus musculus. The series is described as follows: Antitumor activity measured as Body weight change (BWC) between day 1 and 5 at 0.17 […] dose against po inoculated P388 leukemia in CDF1 mice. It is filed as functional. Put shortly: as §2
Series [9] deals with Mus musculus. The series is described as follows: Antitumor activity measured as T/C at 0.035 […] dose against ip inoculated P388 leukemia in CDF1 mice. It is filed as functional. Summed up: as §1
Series [10] concerns Mus musculus. The series is described as follows: Antitumor activity measured as T/C at 0.052 […] dose against ip inoculated P388 leukemia in CDF1 mice. Type of series: functional. Summed up: as §1
Series [11] deals with Mus musculus. The series is described as follows: Antitumor activity measured as T/C at 0.069 […] dose against ip inoculated P388 leukemia in CDF1 mice. Type of series: functional. Summed up: as §1
In series [12] the test system is Mus musculus. The series is described as follows: Antitumor activity measured as T/C at 0.11 […] dose against po inoculated P388 leukemia in CDF1 mice. It is filed as functional. Put shortly: as §2
Series [13] concerns Mus musculus. Put plainly: Antitumor activity measured as T/C at 0.17 […] dose against po inoculated P388 leukemia in CDF1 mice. Type of series: functional. Summed up:
as §2

Series [14] concerns Mus musculus. Put plainly: Antitumor activity measured as T/C at 0.23 […] dose against po inoculated P388 leukemia in CDF1 mice; Toxic. Type of series: functional, organism-based. Summed up:
as §2

Series [15] has as its system Mus musculus. The series is described as follows: Antitumor a dose 0.069 […] against ip inoculated P388 leukemia in CDF1 mice. Type of series: functional. Put shortly:
as §1

For series [16], the system named is Mus musculus. The series is described as follows: Antitumor a dose 0.11 […] against po inoculated P388 leukemia in CDF1 mice. It is filed as functional. Summed up:
as §2

For series [17], the system named is Mus musculus. The series is described as follows: Antitumor a dose 0.17 […] against po inoculated P388 leukemia in CDF1 mice. It is filed as functional. Put shortly: as §2
Series [18] concerns Mus musculus. The series is described as follows: Antitumor a dose 0.23 […] against po inoculated P388 leukemia in CDF1 mice; Toxic. It is filed as toxicity, organism-based. Conditions: in vivo. Summed up: as §2
Series [19] has as its system Mus musculus. Put plainly: Antitumor a dose 0.035 nmol/Kg against ip inoculated P388 leukemia in CDF1 mice. Type of series: functional. Put shortly:
as §1

For series [20], the system named is Mus musculus. The series is described as follows: Antitumor a dose 0.035 nmol/kg against ip inoculated P388 leukemia in CDF1 mice. Type of series: functional. Put shortly: as §1
Series [21] has as its system Mus musculus. Put plainly: Antitumor a dose 0.052 […] against ip inoculated P388 leukemia in CDF1 mice. Type of series: functional. Summed up: as §1
For series [22], the system named is Mus musculus. The series is described as follows: Antitumor activity measured as Body weight change (BWC) between day 1 and 5 at 0.033 […] dose against sc inoculated P388 leukemia in CDF1 mice. Type of series: functional. Put shortly: as §2
For series [23], the system named is Mus musculus. The series is described as follows: Antitumor activity measured as Body weight change (BWC) between day 1 and 5 at 0.050 […] dose against ip inoculated P388 leukemia in CDF1 mice. Type of series: functional. Summed up:
as §1

Series [24] relates to Mus musculus. The series is described as follows: Antitumor activity measured as Body weight change (BWC) between day 1 and 5 at 0.050 […] dose against sc inoculated P388 leukemia in CDF1 mice. It is filed as functional. Put shortly:
as §2

Series [25] relates to Mus musculus. The series is described as follows: Antitumor activity measured as Body weight change (BWC) between day 1 and 5 at 0.066 […] dose against ip inoculated P388 leukemia in CDF1 mice. It is filed as functional. Put shortly: as §1
In series [26] the test system is Mus musculus. Put plainly: Antitumor activity measured as Body weight change (BWC) between day 1 and 5 at 0.066 […] dose against po inoculated P388 leukemia in CDF1 mice. Type of series: functional. Put shortly: as §2
In series [27] the test system is Mus musculus. Put plainly: Antitumor activity measured as Body weight change (BWC) between day 1 and 5 at 0.066 […] dose against sc inoculated P388 leukemia in CDF1 mice. It is filed as functional. Summed up: as §2
In series [28] the test system is Mus musculus. Put plainly: Antitumor activity measured as Body weight change (BWC) between day 1 and 5 at 0.033 […] dose against ip inoculated P388 leukemia in CDF1 mice. It is filed as functional. Put shortly: as §1
Series [29] has as its system Mus musculus. Put plainly: Antitumor activity measured as T/C at 0.033 […] dose against ip inoculated P388 leukemia in CDF1 mice. It is filed as functional. Put shortly: as §1
Series [30] relates to Mus musculus. The series is described as follows: Antitumor activity measured as T/C at 0.050 […] dose against ip inoculated P388 leukemia in CDF1 mice. It is filed as functional. Put shortly:
as §1

The subject of series [31] is Mus musculus. The series is described as follows: Antitumor activity measured as T/C at 0.066 […] dose against ip inoculated P388 leukemia in CDF1 mice. It is filed as functional. Put shortly:
as §1

Series [32] relates to Mus musculus. Put plainly: Antitumor activity measured as T/C at 0.066 […] dose against ip inoculated P388 leukemia in CDF1 mice; Toxic. It is filed as toxicity, organism-based. Conditions: in vivo. Put shortly: as §2
In series [33] the test system is Mus musculus. Put plainly: Antitumor activity measured as T/C at 0.066 […] dose against po inoculated P388 leukemia in CDF1 mice. It is filed as functional. Summed up:
as §2

Series [34] concerns Mus musculus. Put plainly: Antitumor activity measured as T/C at 0.11 […] dose against po inoculated P388 leukemia in CDF1 mice; Toxic. It is filed as toxicity, organism-based. Conditions: in vivo. Put shortly:
as §2

The test system of series [35] is Mus musculus. The series is described as follows: Antitumor activity measured as T/C at 0.16 […] dose against po inoculated P388 leukemia in CDF1 mice; Toxic. Type of series: toxicity, organism-based. Particulars: in vivo. Put shortly:
as §2

Series [36] relates to Mus musculus. The series is described as follows: Antitumor a dose 0.066 […] against po inoculated P388 leukemia in CDF1 mice. It is filed as functional. Put shortly:
as §2

For series [37], the system named is Mus musculus. Put plainly: Antitumor a dose 0.11 […] against po inoculated P388 leukemia in CDF1 mice; Toxic. Type of series: toxicity, organism-based. Conditions: in vivo. Put shortly: as §2
The subject of series [38] is Mus musculus. Put plainly: Antitumor a dose 0.16 […] against po inoculated P388 leukemia in CDF1 mice; Toxic. It is filed as toxicity, organism-based. Particulars: in vivo. Summed up: as §2
In series [39] the test system is Mus musculus. Put plainly: Antitumor a dose 0.033 nmol/Kg against ip inoculated P388 leukemia in CDF1 mice. Type of series: functional. Summed up:
as §1

Series [40] deals with Mus musculus. The series is described as follows: Antitumor a dose 0.033 nmol/kg against ip inoculated P388 leukemia in CDF1 mice. It is filed as functional. Put shortly: as §1
Series [41] deals with Mus musculus. Put plainly: Antitumor a dose 0.050 […] against ip inoculated P388 leukemia in CDF1 mice. Type of series: functional. Put shortly:
as §1

Series [42] has as its system Mus musculus. The series is described as follows: Antitumor a dose 0.066 […] against ip inoculated P388 leukemia in CDF1 mice. It is filed as functional. Summed up:
as §1

Series [43] deals with Mus musculus. Put plainly: Antitumor a dose 0.066 […] against ip inoculated P388 leukemia in CDF1 mice; Toxic. Type of series: toxicity, organism-based. Particulars: in vivo. Put shortly:
as §2

“And” between values parts separate entries of the source, which are not always exact repeats. Equal entries are not always repeated.

The T/C is the result in the treated group divided by that in the control group, in per cent. For the compound `CCCCCCCCCCCCCCCC(=O)OCC(COC(=O)CCCCCCCCCCCCCCC)OC(=O)CCCc1ccc(N(CCCl)CCCl)cc1`, the BWC in [1] is given as -1.6 g; in series [2], -2.35 g; in [3] it was -2 g; in series [4], -2.55 g; in series [5], -2.6 g; in series [6], -3.95 g. Moreover, the BWC is listed as -3.5 g in series [7] and -3.9 g in [8]. Besides, the T/C in series [9] was 170% and 141%; in series [10], 220% and 148%; in [11] it was 265% and 162%; in series [12], 168%; in series [13], 234%; in series [14], “Toxic”. In addition, the MST in series [15] was 26.5 days and 23.5 days; in series [16], 24.5 days; in [17] it was 34 days; in series [18], “Toxic”; in series [19], 20.5 days; in series [20], 17 days. In addition, the MST in [21] is 22 days and 21.5 days.

Regarding `O=C(O)CCCc1ccc(N(CCCl)CCCl)cc1` [CHLORAMBUCIL], the BWC was -2.55 g in series [22]; -2.9 g in series [23]; -2.95 g in series [24]; -3.4 g in series [25]; -4.15 g in [26]; -3.95 g in series [27]. The BWC in series [28] was -2.2 g. Besides, the T/C in [29] was 169% and 134%; in series [30], 195% and 148%; in series [31], 230%; in series [32], “Toxic”; in series [33], 155%; in series [34], “Toxic”. The T/C entry in series [35] is “Toxic”. Further, the MST in [36] was 22.5 days; in series [37] it was “Toxic”; in series [38], “Toxic”; in series [39], 19.5 days; in [40], 16.9 days; in series [41], 19.5 days and 21.5 days. The results for the MST in series [42] and in series [43] were 23 days and “Toxic”, respectively.
